# Data as given in ChEMBL document CHEMBL3108778, “Structure-activity relationships of synthetic cordycepin analogues as experimental therapeutics for African trypanosomiasis” (J Med Chem, 2013).
# Calls of active or inactive are those of the source. The calls are words filed in the database; no cut-off is given here.
# What was measured:
# [1] = test system: Trypanosoma brucei brucei; test: Trypanocidal activity against bloodstream stage of Trypanosoma brucei brucei AnTat1.1E after 72 hrs by WST-1 assay; assay type: functional, organism-based
# In short: (§1)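 Bloodstream trypanosomes (6000/well) in log phase were treated in IMDM with 10% FCS for 72 h at 37 °C, 5% CO₂. Compounds were 11-step serial dilutions from DMSO stocks, final DMSO at most 0.25%. Controls were DMSO and 10 μM 3′-deoxyadenosine. Where stated, 1.5 μM deoxycoformycin was co-added. Readout was WST-1 for 2 h, A450. EC50 came from variable-slope nonlinear regression.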
# [2] = Displacement of [2,8-3H]-adenosine from Trypanosoma brucei AT1/P2 expressed in bloodstream stage of Trypanosoma brucei brucei B48
# In short: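 Bloodstream T. b. brucei B48 clone with endogenous TbAT1 deleted and TbAT1 overexpressed. Cells were incubated 20 s with 0.05 μM [2,8-³H]adenosine plus competitor (typically 10 nM–100 μM). Uptake was stopped with ice-cold 1 mM adenosine and centrifugation through oil. Ki came from competition curves, triplicates on at least three occasions.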
# [3] = test system: L929; test: Cytotoxicity against mouse L929 cells assessed as cell viability after 72 hrs by WST-1 assay; assay type: cell-based; conditions: L929, 72 h
# In short: (§2)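 MOLT4 (10⁴/well) or L929 (5 × 10³/well) cells were kept in RPMI with 10% FCS and exposed to serial dilutions for 72 h at 37 °C, 5% CO₂. Final DMSO was at most 0.25%. Where stated, 1.5 μM deoxycoformycin was co-added. WST-1 was added for 2 h and A450 read. EC50 came from variable-slope nonlinear fits; triplicate cultures.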
# [4] = test system: Trypanosoma brucei brucei; test: Trypanocidal activity against bloodstream stage of Trypanosoma brucei brucei AnTat1.1E infected in C57BL6J (B6) mouse assessed as reduction of parasitemia at 4 mg/kg, ip qd administered for 3 days measured after 40 days in presence of deoxycoformycin; assay type: functional, organism-based; parameters: dose 4 mg/kg
# In short: (§3)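 Mice were infected ip with T. b. brucei AnTat1.1E and treated ip once daily starting 2 h later. Where stated, 0.2 mg/kg deoxycoformycin was co-given. Vehicle was PBS with 1.25% final DMSO. Parasitemia and weight were recorded every other day, then twice weekly after 30 days. At least six mice per group.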
# [5] = test system: Trypanosoma brucei brucei; test: Trypanocidal activity against bloodstream stage of Trypanosoma brucei brucei AnTat1.1E after 72 hrs by WST-1 assay in presence of deoxycoformycin; assay type: functional, organism-based; in short: as §1
# [6] = test system: Trypanosoma brucei brucei; test: Trypanocidal activity against bloodstream stage of Trypanosoma brucei brucei AnTat1.1E infected in C57BL6J (B6) mouse assessed as reduction of parasitemia at 4 mg/kg, ip qd administered for 10 days measured after 18 days; assay type: functional, organism-based; parameters: dose 4 mg/kg; in short: as §3
# [7] = test system: Trypanosoma brucei brucei; test: Trypanocidal activity against bloodstream stage of Trypanosoma brucei brucei AnTat1.1E infected in C57BL6J (B6) mouse assessed as reduction of parasitemia at 4 mg/kg, ip qd administered for 10 days measured after 19 to 30 days; assay type: functional, organism-based; parameters: dose 4 mg/kg; in short: as §3
# [8] = test system: Trypanosoma brucei brucei; test: Trypanocidal activity against bloodstream stage of Trypanosoma brucei brucei AnTat1.1E after 72 hrs by WST-1 assay in presence of adenosine kinase inhibitor ABT702; assay type: functional, organism-based
# [9] = test system: Trypanosoma brucei brucei; test: Trypanocidal activity against bloodstream stage of Trypanosoma brucei brucei AnTat1.1E infected in C57BL6J (B6) mouse assessed as reduction of parasitemia at 2 mg/kg, ip qd measured after 30 days; assay type: functional, organism-based; parameters: dose 2 mg/kg; in short: as §3
# [10] = test system: MOLT-4; test: Cytotoxicity against human MOLT4 cells assessed as cell viability after 72 hrs by WST-1 assay in presence of deoxycoformycin; assay type: cell-based; conditions: MOLT-4, 72 h; in short: as §2
# [11] = test system: Trypanosoma brucei; test: Trypanocidal activity against bloodstream stage of Trypanosoma brucei after 72 hrs by WST-1 assay; assay type: functional, organism-based; in short: as §1
# [12] = test system: Trypanosoma brucei; test: Trypanocidal activity against bloodstream stage of Trypanosoma brucei after 72 hrs by WST-1 assay in presence of deoxycoformycin; assay type: functional, organism-based; in short: as §1
# [13] = test system: Trypanosoma brucei brucei; test: Trypanocidal activity against bloodstream stage of Trypanosoma brucei brucei AnTat1.1E infected in C57BL6J (B6) mouse assessed as reduction of parasitemia at 2 mg/kg, ip qd administered for 3 days measured after 40 days in presence of deoxycoformycin; assay type: functional, organism-based; parameters: dose 2 mg/kg; in short: as §3
# [14] = test system: Trypanosoma brucei; test: Trypanocidal activity against Trypanosoma brucei; assay type: functional, organism-based; in short: as §1
# [15] = test system: MOLT-4; test: Cytotoxicity against human MOLT4 cells assessed as cell viability after 72 hrs by WST-1 assay; assay type: cell-based; conditions: MOLT-4, 72 h; in short: as §2
# [16] = Metabolic stability in human plasma at 10 uM measured over 4 hrs by LC-MS/MS analysis; assay type: ADME, cell-free; conditions: read-out: Stability
# In short: (§4)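 Pooled human plasma (four donors) was spiked with 10 μM final compound. It was dialysed against isotonic phosphate buffer pH 7.4 for 4 h at 37 °C by rapid equilibrium dialysis. A separate sealed plasma sample was held 4 h at 37 °C for stability. Samples were methanol-precipitated and quantified by LC-MS/MS.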
# [17] = test system: Liver microsome; test: Metabolic stability in human liver microsomes at 1 uM by LC-MS/MS analysis; assay type: ADME
# In short: (§5)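 Pooled human or male CD-1 mouse liver microsomes (0.5 mg/mL) were incubated with 1 μM compound in 0.1 M phosphate pH 7.4, started with 1 mM NADPH. Sampling was at 0, 5, 15 and 40 min, quenched with cold acetonitrile containing warfarin internal standard. Analysis was LC-MS/MS on a relative basis; intrinsic clearance by the well-stirred model. Midazolam and dextromethorphan were CYP controls.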
# [18] = Apparent permeability across apical to basolateral side in human Caco2 cells assessed as compound recovery at 10 uM by LC-MS/MS analysis; assay type: ADME, cell-based; conditions: Caco-2, read-out: Papp
# In short: (§6)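 Caco-2 monolayers (passage 94–105) were used on day 21 on permeable filters. Transport was run in both directions at pH 7.4 on both sides, 37 °C, 500 rpm stirring. The receiver side was sampled at 15, 30 and 60 min, the donor side at 60 min for mass balance. Mannitol served as integrity marker. LC-MS/MS used a 10–1000 nM external standard curve.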
# [19] = test system: Trypanosoma brucei brucei; test: Trypanocidal activity against bloodstream stage of Trypanosoma brucei brucei AnTat1.1E infected in acute C57BL6J (B6) mouse HAT model assessed as day of parasitemia relapse at 5 mg/kg, po qd administered for 5 days in presence of deoxycoformycin; assay type: functional
# [20] = test system: Trypanosoma brucei brucei; test: Trypanocidal activity against bloodstream stage of Trypanosoma brucei brucei AnTat1.1E infected in acute C57BL6J (B6) mouse HAT model assessed as reduction of parasitemia at 30 mg/kg, po qd administered for 6 days measured after 90 days; assay type: functional, organism-based; parameters: dose 30 mg/kg
# [21] = Apparent initial half life in C57BL/6 mouse at 25 mg/kg, po; assay type: ADME, organism-based; parameters: dose 25 mg/kg, route oral; conditions: in vivo, read-out: alphat1/2(app) (converted)
# [22] = test system: Caco-2; test: Efflux ratio of apparent permeability across basolateral to apical side over apical to basolateral side in human Caco2 cells at 10 uM by LC-MS/MS analysis; conditions: caco-2, 10 µM
# [23] = Cmax in C57BL/6 mouse at 25 mg/kg, po; assay type: ADME, organism-based; parameters: dose 25 mg/kg, route oral; conditions: in vivo
# [24] = test system: Trypanosoma brucei brucei; test: Trypanocidal activity against bloodstream stage of Trypanosoma brucei brucei AnTat1.1E infected in acute C57BL6J (B6) mouse HAT model assessed as day of parasitemia relapse at 5 mg/kg, po qd administered for 5 days; assay type: functional
# [25] = Tmax in C57BL/6 mouse at 25 mg/kg, po and ip; assay type: ADME, organism-based; parameters: dose 25 mg/kg, route oral; conditions: in vivo
# [26] = Apparent terminal half life in C57BL/6 mouse at 25 mg/kg, ip; assay type: ADME, organism-based; parameters: dose 25 mg/kg, route intraperitoneal; conditions: in vivo, read-out: betat1/2(app) (converted)
# [27] = Metabolic stability in CD-1 mouse liver microsomes at 1 uM by LC-MS/MS analysis; assay type: ADME, Microsome; in short: as §5
# [28] = Apparent permeability across basolateral to apical side in human Caco2 cells assessed as compound recovery at 10 uM by LC-MS/MS analysis; assay type: ADME, cell-based; conditions: Caco-2, read-out: Papp; in short: as §6
# [29] = test system: Trypanosoma brucei brucei; test: Trypanocidal activity against bloodstream stage of Trypanosoma brucei brucei AnTat1.1E infected in acute C57BL6J (B6) mouse HAT model assessed as day of parasitemia relapse at 15 mg/kg, po qd administered for 5 days; assay type: functional
# [30] = Apparent initial half life in C57BL/6 mouse at 25 mg/kg, ip; assay type: ADME, organism-based; parameters: dose 25 mg/kg, route intraperitoneal; conditions: in vivo, read-out: alphat1/2(app) (converted)
# [31] = Apparent terminal half life in C57BL/6 mouse at 25 mg/kg, po; assay type: ADME, organism-based; parameters: dose 25 mg/kg, route oral; conditions: in vivo, read-out: betat1/2(app) (converted)
# [32] = Fraction unbound in human plasma at 10 uM after 4 hrs by equilibrium dialysis method; assay type: ADME, cell-free; in short: as §4
# [33] = test system: Trypanosoma brucei brucei; test: Trypanocidal activity against bloodstream stage of Trypanosoma brucei brucei AnTat1.1E infected in acute C57BL6J (B6) mouse HAT model assessed as day of parasitemia relapse at 1 mg/kg, po bid administered for 5 days; assay type: functional
# [34] = Apparent permeability across apical to basolateral side in human Caco2 cells at 10 uM by LC-MS/MS analysis; assay type: ADME, cell-based; conditions: Caco-2; in short: as §6
# [35] = Apparent permeability across basolateral to apical side in human Caco2 cells at 10 uM by LC-MS/MS analysis; assay type: ADME, cell-based; conditions: Caco-2; in short: as §6
# [36] = Cmax in C57BL/6 mouse at 25 mg/kg, ip; assay type: ADME, organism-based; parameters: dose 25 mg/kg, route intraperitoneal; conditions: in vivo
structure (smiles),measurement,setting,value
Nc1nc(F)nc2c1ncn2[C@@H]1O[C@H](CO)C[C@@H]1O,IC50,[1]; read-out: IC50,> 100000 nM
Nc1nc(F)nc2c1ncn2[C@@H]1O[C@H](CO)[C@@H](O)[C@H]1O,Ki,[2],2710 nM
same,IC50,[1]; read-out: IC50,> 100000 nM
Nc1nc(NCCO)nc2c1ncn2[C@@H]1O[C@H](CO)C[C@H]1O,IC50,[1]; read-out: IC50,> 50000 nM
Nc1ncnc2c1ncn2[C@@H]1O[C@H](CO)[C@H]2O[C@H]21,IC50,[1]; read-out: IC50,> 100000 nM
CCCCCCCC(=O)Nc1ncnc2c1ncn2[C@@H]1O[C@H](CO)C[C@H]1O,IC50,[3],18600 nM
same,Activity,[4],Active
same,IC50,[1]; read-out: IC50(app),28 nM
same,IC50,[5],1 nM
same,Activity,[6],Active
same,Activity,[7],inactive
OC[C@H]1O[C@@H](n2cnc3cncnc32)[C@H](O)[C@@H]1O [NEBULARINE],IC50,[3],2370 nM
same,IC50,[1]; read-out: IC50,1150 nM
Nc1nc(Cl)nc2c1ncn2[C@@H]1O[C@H](CO)[C@@H](O)[C@H]1O,Ki,[2],9650 nM
Nc1ncnc2c1ncn2[C@@H]1O[C@H](CO)C[C@H]1O [CORDYCEPIN],Activity,[8],inactive
same,Activity,[9],inactive
same,IC50,[3],28700 nM
same,IC50,[10],100 nM
same,Ki,[2],180 nM
same,IC50,[11],42 nM
same,IC50,[12],1.2 nM
same,IC50,[1]; read-out: IC50,30 nM
same,Activity,[13],Active
same,IC50,[14],32 nM
same,IC50,[15],≥ 100000 nM
Nc1nc(F)nc2nc[nH]c12,Ki,[2],900 nM
same,IC50,[1]; read-out: IC50,> 100000 nM
Nc1nc(F)nc2c1ncn2[C@@H]1O[C@H](CO)C[C@H]1O,"remaining at 4 h, 10 µM",[16],98%
same,Stability,[17],Stable
same,recovery at 10 µM,[18],102%
same,Time,[19],5 days
same,Activity,[8],inactive
same,IC50,[10],2130 nM
same,Ki,[2],960 nM
same,Activity,[20],Active
same,half-life,[21],54 min
same,Ratio,[22],0.5
same,Cmax,[23],4 µM
same,IC50,[11],176 nM
same,Time,[24],7 days
same,Tmax,[25],30 min
same,IC50,[12],170 nM
same,IC50,[1]; read-out: IC50,170 nM
same,half-life,[26],366 min
same,Stability,[27],Stable
same,recovery at 10 µM,[28],104%
same,Time,[29],7 days
same,half-life,[30],36 min
same,half-life,[31],408 min
same,"fraction unbound at 4 h, 10 µM",[32],1
same,Time,[33],2 days
same,Papp A→B at 10 µM,[34],3 ×10⁻⁶ cm/s
same,Papp B→A at 10 µM,[35],1.4 ×10⁻⁶ cm/s
same,IC50,[15],2440 nM
same,Cmax,[36],9.17 µM
Nc1[nH]c(Cl)nc2ncnc1-2,Ki,[2],2600 nM
OC[C@@H]1C[C@@H](O)[C@H](n2cnc3cncnc32)O1,IC50,[3],> 100000 nM
same,IC50,[1]; read-out: IC50,8790 nM
Nc1ncnc2c1ncn2[C@@H]1O[C@H](CO)[C@@H](O)[C@@H]1O [VIDARABINE],IC50,[1]; read-out: IC50,> 100000 nM
Nc1[nH]cnc2ncnc1-2 [ADENINE],Ki,[2],280 nM
Nc1nc(Cl)nc2c1ncn2[C@@H]1O[C@H](CO)C[C@H]1O,Ki,[2],3970 nM
same,IC50,[1]; read-out: IC50,> 50000 nM
